Usually IC50 stands for the concentration that inhibits the measured activity by half. The term half-life denotes the time in which the quantity being followed falls by half.

Consider seven compounds from paper PMC7184160 (EBioMedicine, 2020).

Like-named read-outs stand apart in the source and are kept apart here.

Data set [1] deals with metastatic RCC. To be noted: range over the agents, cited from earlier work.
The nature of data set [2]: phase 1 safety and tolerability of vorolanib plus everolimus. The class given is in vivo, human. To be noted: in the combination, 22 patients. Summed up: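 Open-label, single-centre 3+3 escalation in Chinese patients with advanced ccRCC after failed standard therapy. Oral test compound at 100, 150 or 200 mg daily, given 4 h after partner drug at a fixed 5 mg daily, in 28-day cycles. AEs graded by CTCAE v4.03. Allowed changes: stepwise reduction 200→150→100 mg/day, partner drug 5 mg every other day, and interruption up to 4 weeks.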

The conditions of data set [3]: cited from earlier work.
Data set [4] has as its system metastatic RCC. To be noted: phase II, advanced RCC after one previous antiangiogenic therapy; cited from earlier work.
For data set [5] the following is noted: cited from earlier work. The source holds these as a separate data set.
In data set [6] the test system is VEGFR2 (KDR), PDGFR, Flt3 and c-Kit. To be noted: range over VEGFR2 (KDR), ref unpublished data; cited from earlier work.
For data set [7] the following is noted: cited from earlier work. This is another data set of the same source.
Data set [8] can be described thus: plasma pharmacokinetics of vorolanib, X-297 and everolimus. The class given is in vivo. To be noted: human, oral, t1/2z (half-life), range over cohorts, first single dose, vorolanib 100–200 mg in combination with everolimus 5 mg.
For data set [9] the following is noted: cited from earlier work. This is another data set of the same source.
Setting [10] is: established second-line monotherapies, Discussion.
[11] abbreviates: second-line options for metastatic RCC.
[12] abbreviates: monotherapy 50–800 mg once daily.

Consider `CNC(=O)c1ccccc1Sc1ccc2c(/C=C/c3ccccn3)n[nH]c2c1` [axitinib], for which the “median PFS” value is 4.4–8.3 months in the data set with metastatic RCC [1] (setting [10]) and 3.8–7.4 months in the data set on metastatic RCC [1] (setting [11]).

For `COc1cc2nccc(Oc3ccc(NC(=O)C4(C(=O)Nc5ccc(F)cc5)CC4)cc3)c2cc1OC` [cabozantinib], the results for the “median PFS” value with metastatic RCC [1] (setting [10]) and in the data set on metastatic RCC [1] (setting [11]) were 4.4–8.3 months and 3.8–7.4 months, respectively.

`CO[C@H]1C[C@@H]2CC[C@@H](C)[C@@](O)(O2)C(=O)C(=O)N2CCCC[C@H]2C(=O)O[C@H]([C@H](C)C[C@@H]2CC[C@@H](OCCO)[C@H](OC)C2)CC(=O)[C@H](C)/C=C(\C)[C@@H](O)[C@@H](OC)C(=O)[C@H](C)C[C@H](C)/C=C/C=C/C=C/1C` [everolimus]: the “patients with dose interruption” value in data set [2] was “eight”. Further, in data set [3], the “patients with grade 3 and 4 events” value was 50%. For the same compound, the “median PFS” value in the data set with metastatic RCC [1] (setting [10]) was 4.4–8.3 months; in the data set with metastatic RCC [1] (setting [11]) it was 3.8–7.4 months; in the data set on metastatic RCC [4], 5.5 months.

For the compound `COc1cc2nccc(Oc3ccc(NC(=O)NC4CC4)c(Cl)c3)c2cc1C(N)=O` [lenvatinib], the “median PFS” value with metastatic RCC [4] was 7.4 months.

Turning to `CCN(CC)CCNC(=O)c1c(C)[nH]c(/C=C2\C(=O)Nc3ccc(F)cc32)c1C` [sunitinib], in data set [5], the “grade 3/4 AE diarrhea” value is recorded as 5%, the “grade 3/4 AE fatigue” value is 7%, the “grade 3/4 AE hand-foot syndrome” value is given as 5% and the “grade 3/4 AE hypertension” value is listed as 8%. Besides, in [5], the “grade 3/4 AE increased lipase” value is listed as 13%, the “grade 3/4 AE lymphopenia” value was 12%, the “grade 3/4 AE neutropenia” value is on record as 11% and the “grade 3/4 AE vomiting” value is 4%.

Turning to `Cc1[nH]c(/C=C2\C(=O)Nc3ccc(F)cc32)c(C)c1C(=O)N[C@H]1CCN(C(=O)N(C)C)C1` [vorolanib, Vorolanib], the IC50 in data set [6] is 0.13 to 1.12 nM. In [7] (setting [12]), the “grade 4 AEs or deaths related to vorolanib” value was “no grade 4 AEs or deaths related to vorolanib was reported” and the “treatment-related grade 3 adverse event proteinuria” value is 4%. Further, in data set [7] (monotherapy tablet once daily), the “apparent saturation of absorption (dose)” value was 400 to 800 mg. Also, the MTD entry in [7] (monotherapy tablet, dose range 50–800 mg once daily, solid tumors) is reported as “not achieved”. For the same compound, in data set [7] (monotherapy, dose range 20 to 400 mg daily), the “maximum tolerated dose (MTD)” value is given as “without achieving the most tolerated dose (MTD)”. In addition, the “recommended dose of monotherapy” value in data set [7] (once daily, patients with advanced cancer) is 400 mg. Moreover, in data set [2], the “patients with dose interruption” value is “fourteen” and the “patients with dose reduction” value was “four”. Besides, in [8], the half-life is 4.74 to 12.9 h. Also, the “patients with grade 3 or higher events” value in data set [9] (across 100 to 250 mg dose cohort) is given as 7 out of 19. Besides, the “recommended dose for monotherapy” value in [9] was 200 mg. For the same compound, the MTD entry in [9] (monotherapy 50–250 mg once daily, Chinese patients) is listed as “not achieved”. Besides, the “dose-limited toxicity (DLT)” value in data set [9] (monotherapy, China) is listed as “No dose-limited toxicity (DLT) was observed”.

Turning to nivolumab, the “median PFS” value in the data set on metastatic RCC [1] (setting [10]) is listed as 4.4–8.3 months; with metastatic RCC [1] (setting [11]), 3.8–7.4 months.
